# Compound activity (PubChem BioAssay)
# M5 antag: human M5 muscarinic receptor antagonists, primary screen, CHO cells, Fluo-8 calcium fluorescence; Muscarinic acetylcholine receptor M5 (Homo sapiens), P08912; CHO-hM5 cells, ACh EC80; inhibition, % at 3 µM; AID 624040, 2012; hit rate 0.59% among 360,000;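 active = inhibition above a per-plate cutoff, the mean of that plate's test compounds plus 3 SD, cut at about 27% in these data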;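 also: 0% = acetylcholine EC80 with DMSO and 100% = DMSO without agonist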
# Target sequence (P08912 whole entry, looked up): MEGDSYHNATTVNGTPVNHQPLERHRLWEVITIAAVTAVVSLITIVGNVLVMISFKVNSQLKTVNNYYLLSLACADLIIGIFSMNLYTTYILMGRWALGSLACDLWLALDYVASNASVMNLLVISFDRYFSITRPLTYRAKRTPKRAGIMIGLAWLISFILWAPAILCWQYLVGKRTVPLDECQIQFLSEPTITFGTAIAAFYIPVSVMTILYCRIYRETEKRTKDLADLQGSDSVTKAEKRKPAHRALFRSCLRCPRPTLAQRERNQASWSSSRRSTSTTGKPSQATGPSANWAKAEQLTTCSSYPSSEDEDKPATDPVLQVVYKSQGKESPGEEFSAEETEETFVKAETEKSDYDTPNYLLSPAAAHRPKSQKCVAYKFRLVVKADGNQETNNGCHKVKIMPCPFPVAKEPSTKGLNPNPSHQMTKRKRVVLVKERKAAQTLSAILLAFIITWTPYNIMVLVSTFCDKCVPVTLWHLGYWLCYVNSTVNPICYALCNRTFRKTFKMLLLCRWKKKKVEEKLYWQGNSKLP
# M5 ag: human M5 muscarinic receptor agonists, primary screen, CHO-K1 cells, Fluo-8 calcium fluorescence | hit rate 0.19% among 360,000 | activation, % at 3 µM | AID 624037, 2012 | CHO-K1 hM5 cells; 0% DMSO wells, 100% maximal acetylcholine response;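 active = activation above the run's mean over test compounds plus 3 SD, cut at about 23% in these data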;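 also: signal is peak over basal fluorescence ratio across the kinetic read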
# M4 antag: human M4 muscarinic receptor antagonists, primary screen, CHO cells, Fluo-8 calcium fluorescence. AID 624125, 2012. hit rate 0.73% among 360,000. Muscarinic acetylcholine receptor M4 (Homo sapiens), P08173. inhibition, % at 3 µM. CHO-hM4 cells, ACh EC80;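 active = inhibition above its plate's cutoff, the mean inhibition of sample wells plus 3 SD, cut at about 27% in these data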;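 also: 0% = acetylcholine EC80 with DMSO and 100% = DMSO without agonist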
# M4 PAM: human M4 muscarinic receptor positive allosteric modulators, primary screen, CHO-K1 cells, Fluo-8 calcium fluorescence; CHO-K1 hM4/Gqi5, ACh EC20; 0% = ACh EC20, 100% = maximal ACh; hit rate 0.4% among 360,000; activation, % at 3 µM; AID 624126, 2012;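 active = activation above its plate's cutoff, the mean activation of sample wells plus 3 SD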
# CHRM5 PAM: human M5 muscarinic receptor positive allosteric modulators, primary screen, CHO-K1 cells, Fluo-8 calcium fluorescence. Muscarinic acetylcholine receptor M5 (Homo sapiens), P08912. CHO-K1 hM5, ACh EC20 PAM; 0% = ACh EC20, 100% = ACh EC100. activation, % at 3 µM. hit rate 0.3% among 360,000. AID 624038, 2012;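 active = activation above the run cutoff, the mean activation of all test compounds plus 3 SD, cut at about 18% in these data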
#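 Test system: CHO-K1 hM5 cells / Doses: single-point, 3 µM nominal / Times: Post-acetylcholine fluorescence recording 140 s / Technique: Fluo-8 calcium fluorescence / Measure: Max/basal fluorescence ratio as % of EC20–EC100 ACh window / Benchmarks: low control EC20 acetylcholine (0%), high control EC100 acetylcholine (100%) / Replicates: one well per compound, no replicates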
# CHRM4 agonist: human M4 muscarinic receptor agonists, primary screen, CHO-K1 cells, Fluo-8 calcium fluorescence; Muscarinic acetylcholine receptor M4 (Homo sapiens), P08173; CHO-K1 hM4/Gqi5; vehicle 0%, full acetylcholine response 100%; activation, % at 3 µM; hit rate 0.14% among 360,000;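 active = activation above the run mean over all test wells plus 3 SD, cut at about 32% in these data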;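 also: peak over basal fluorescence ratio per well then scaled between controls; 0% = DMSO wells and 100% = acetylcholine at EC100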
# Starred values were filed as active, the others as inactive; ! = a repeat was not active. An excerpt weighted towards active compounds, which were near 1.9% of everything screened.
SMILES,M5 antag,M5 ag,M4 antag,M4 PAM,CHRM5 PAM,CHRM4 agonist
COc1ccc(NS(=O)(=O)c2ccc(C(=O)N3CCC(C)CC3)cc2)cc1,12.5,39.2*,-4.7,-8.6,-21.0,27.2
O=C(O)c1ccccc1Cc1nc2cc(Cl)ccc2c(=O)[nH]1,12.8,1.7,8.5,-4.3,5.6,-0.5
O=C(N/N=C/C(Br)=C\c1ccccc1)c1cccs1,-29.2,6.5,-4.3,-1.3,22.8*,1.9
CCCCN1C(=N)N([C@@H](C)CN2CCC[C@H]2CN2C(N)=NC[C@H]2CC(C)C)C[C@H]1Cc1ccccc1,33.1*,-12.2,2.3,-6.8,-15.7,-0.7
O=C(C(Cc1ccccc1)n1cccc1)N1CCN(c2ccccc2)CC1 (stereo unspecified),-2.9,0.0,-12.9,1.2,-1.0,6.6
CCN1CCN(CC(=O)N2c3ccccc3Sc3ccccc32)CC1,4.7,-8.3,31.4*,-14.9,-19.0,2.2
CCN(CC)CCC(=O)N1c2ccccc2Sc2ccc(NC(=O)OC)cc21,-7.6,-25.9,-1.4,-5.3,-19.5,1.4
CC(CC(c1ccccc1)N1CCc2ccccc2C1)=NO (stereo unspecified),2.1,-1.2,-11.5,-1.4,-4.7,0.3
CCC(C)c1ccccc1OCCn1ccnc1 (stereo unspecified),29.7*,-6.5,0.6,-3.2,-18.4,1.4
Cc1ccccc1OCCC(=O)Nc1cc(S(=O)(=O)N2CCCCC2)ccc1N1CCN(C)CC1,7.4,12.9,21.0,-9.3,-5.4,55.9*
Cc1cc(C)c2c(N)c(C(=O)NC3CC3)sc2n1,0.9,-0.5,66.8*,34.0*,2.6,56.1*
CC(C)C(C)NC(=O)CN1C(=O)NC2(CCCc3ccccc32)C1=O (stereo unspecified),4.5,-1.0,3.6,-4.4,-4.1,0.3
CC(=O)Nc1ccc(NC(=O)[C@H](C)NC(=O)c2ccco2)cc1,7.0,0.3,10.0,-6.0,0.9,1.2
COc1ccc(NC(=O)c2cc(S(=O)(=O)Nc3ccc(OC)cc3)cs2)cc1,16.4,2.0,15.0,-22.9,-16.9,9.6
CC(=O)N1CCN(c2nc3ccc(Br)cc3s2)CC1,-9.7,1.2,-2.5,-0.3,5.6,5.1
CC(=O)Nc1ccc2c(c1)OCCOCCOc1cc(NC(C)=O)ccc1OCCO2,-8.4,4.0,27.0*,13.3,11.6,5.2
Cc1cccc(OC(C)C(=O)Nc2ccc(S(=O)(=O)N3CCCC3)cc2)c1 (stereo unspecified),-3.4,-3.0,-17.8,-8.1,-9.4,9.7
CCNC(=S)NC1CC2CCCC(C1)N2Cc1ccc(C)cc1 (stereo unspecified),-16.2,-21.7,14.0,-11.4,-15.9,0.9
COc1ccccc1N1C(=O)C2C(C(=O)c3ccccc3)=NN(c3ccc(C)cc3)C2C1=O (stereo unspecified),-9.8,7.7,0.3,-7.7,14.1,1.2
Cc1c(C(=O)OCC(C)(C)CN(C)C)oc2ccccc12,-2.7,-12.8,-3.3,-6.1,0.1,1.2
CCOc1ccccc1CNC(=O)C1CCN(S(=O)(=O)N2CCC(C)CC2)CC1,3.3,0.8,-0.4,-3.4,-2.6,2.8
C1CCN(C2CCN(c3nc4nonc4nc3N3CCSCC3)CC2)C1,6.5,-9.5,31.3*,-20.0,-10.9,1.0
CCCCCCCCCCCCCCCC[n+]1cccc(C(=O)N(CC)CC)c1,43.4*!,-8.4,41.3*,-10.9,-33.1,0.8
CCOC(=O)c1ccc(N=c2sc(C(=O)OC)cc(=O)n2Cc2ccco2)cc1,1.9,-0.5,-5.0,-4.7,-5.8,1.6
O=C(Nc1ccccc1)Nc1ccc2c(c1)CCC2,22.1,0.2,1.6,-11.4,-10.1,11.4
SMILES,M5 antag,M5 ag,M4 antag,M4 PAM,CHRM5 PAM,CHRM4 agonist
Cn1cc([C@]2(O)C(=O)Nc3c(F)cccc32)c2ccccc21,-5.5,-0.8,5.4,5.2,2.3,2.3
CCOCc1nnc(NC(=O)c2cc(OC)c(OC)cc2[N+](=O)[O-])s1,-15.2,3.1,-3.4,21.8*,10.4,2.0
COc1ccc(NC(=O)/C(C#N)=C/C=C/c2ccco2)cc1,26.7,6.3,18.3,6.4,23.7*,1.2
Cc1cc(N/C(=N\S(=O)(=O)c2ccc(F)cc2F)c2ccccc2)no1,1.9,1.0,-8.8,19.9*,2.8,1.0
O=C(c1ccccc1)N1CCN2C(=O)c3ccccc3C12c1ccc(Cl)cc1 (stereo unspecified),6.3,-11.4,-5.3,-1.6,-14.2,1.3
CCOc1ccc(NC(=O)Nc2nc(SCC)ns2)cc1,32.6*,7.8,3.3,-9.3,-25.1,20.2
COc1ccccc1NC(=O)Cc1nnc(SCC(=O)NC2CCCCC2C)n1C (stereo unspecified),31.1*,-3.1,3.1,-2.4,-7.9,1.9
CC(C)C[C@H]1CNC(=S)N1CC1CCN(CCCC2CCCCC2)CC1,15.2,-3.1,55.1*,-15.0,-18.9,1.3
CCOc1ccc(S(=O)(=O)Nc2ccc(C(=O)N3CC(C)OC(C)C3)cc2)cc1 (stereo unspecified),8.9,30.0*,12.1,-7.2,-6.6,16.2
CS(=O)(=O)c1ccc(Cl)c(NC(=O)COC(=O)c2ccc(F)cc2Cl)c1,-3.6,5.2,1.9,5.3,18.1*,0.3
COc1cccc(N=Nc2ccc(O)c3ncccc23)c1,28.4*,54.3*,34.1*,-9.2,-19.4,30.4
